How the values were obtained:
Cytochrome P450 2C9 = Cytochrome P450 2C9 (Homo sapiens, UniProt P11712); experiment: Inhibition of CYP2C9 in human liver microsomes at 1 uM measured after 20 mins in presence of NADPH by LC/MS/MS analysis; type: ADME
Procedure, shortened: (§1)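 CYP isoforms 1A2, 2D6, 3A4, 2C9 and 2C19 were tested at 1 and 10 µM. Results are % inhibition compared with a no-inhibitor control, run in triplicate.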

[1] = Protein binding in human plasma at 10 uM after 5 to 10 mins by LC-MS/SM analsysis; type: ADME, cell-free; details: read-out: PPB
Procedure, shortened: (§2)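 Plasma protein binding was measured by equilibrium dialysis at 10 µM compound.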

[2] = Half life in Sprague-Dawley rat at 5 mg/kg, iv administered as single bolus dose; type: ADME, organism-based; details: in vivo
Procedure, shortened: (§3)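 Male Sprague-Dawley rats were dosed i.v. in a vehicle of 20% NMP + 20% ethanol + 60% PEG 200. T1/2, CL and Vz were derived. Values are mean ± SD, n = 3.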

[3] = Metabolic stability in rat liver microsomes assessed as parent compound remaining at 1 uM after 60 mins in presence of NADPH by LC/MS/MS analysis; type: ADME, microsome; details: read-out: Stability
Procedure, shortened: (§4)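 Compound at 1.0 µM was incubated with liver microsomes (1.0 mg/mL protein) at 37 °C for 60 min. Samples were analysed by LC/MS/MS as % parent remaining. Run in triplicate.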

[4] = Metabolic stability in human liver microsomes assessed as parent compound remaining at 1 uM after 60 mins in presence of NADPH by LC/MS/MS analysis; type: ADME, microsome; details: read-out: Stability; procedure, shortened: as §4
[5] = Cmax in Sprague-Dawley rat at 10 mg/kg, po; type: ADME, organism-based; parameters: dose 10 mg/kg, route oral; details: in vivo
Procedure, shortened: (§5)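 Male Sprague-Dawley rats were dosed orally as a 0.5% methylcellulose suspension. Cmax, AUC0-24, Tmax, T1/2 and %F were determined. Values are mean ± SD, n = 3.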

Cytochrome P450 1A2 = target: T1, Cytochrome P450 1A2 (Homo sapiens, UniProt P05177); experiment: Inhibition of CYP1A2 in human liver microsomes at 1 uM measured after 20 mins in presence of NADPH by LC/MS/MS analysis; type: ADME; procedure, shortened: as §1
T1 sequence (P05177 whole entry): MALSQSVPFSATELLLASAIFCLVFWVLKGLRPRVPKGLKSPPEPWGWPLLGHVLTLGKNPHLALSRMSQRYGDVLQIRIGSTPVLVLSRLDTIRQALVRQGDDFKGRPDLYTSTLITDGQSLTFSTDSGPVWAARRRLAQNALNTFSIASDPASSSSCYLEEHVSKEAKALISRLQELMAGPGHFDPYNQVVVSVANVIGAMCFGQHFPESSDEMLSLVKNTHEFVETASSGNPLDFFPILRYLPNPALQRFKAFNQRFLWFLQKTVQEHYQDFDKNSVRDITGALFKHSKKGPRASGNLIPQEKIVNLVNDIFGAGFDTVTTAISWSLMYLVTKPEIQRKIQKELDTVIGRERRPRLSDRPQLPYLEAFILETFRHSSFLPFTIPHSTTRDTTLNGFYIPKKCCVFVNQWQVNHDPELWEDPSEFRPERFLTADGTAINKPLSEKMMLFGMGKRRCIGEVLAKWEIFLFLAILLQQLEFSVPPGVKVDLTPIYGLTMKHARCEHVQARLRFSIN

Cytochrome P450 2C19 = Cytochrome P450 2C19 (Homo sapiens, UniProt P33261); experiment: Inhibition of CYP2C19 in human liver microsomes at 1 uM measured after 40 mins in presence of NADPH by LC/MS/MS analysis; type: ADME; procedure, shortened: as §1
[6] = Apparent volume of distribution in Sprague-Dawley rat at 5 mg/kg, iv administered as single bolus dose; type: ADME, organism-based; details: in vivo, read-out: Vz; procedure, shortened: as §3
[7] = target: Prostaglandin G/H synthase 1 (Homo sapiens, UniProt P23219); experiment: Inhibition of COX1 in human U937 cells assessed as decrease in PGE2 release using arachidonic acid as substrate preincubated for 15 mins followed by arachidonic acid addition measured after 5 mins; type: cell-based
[8] = Tmax in Sprague-Dawley rat at 10 mg/kg, po; type: ADME, organism-based; details: in vivo; procedure, shortened: as §5
[9] = target: T2, Prostaglandin G/H synthase 2 (Homo sapiens, UniProt P35354); experiment: Inhibition of recombinant human N-terminal His-tagged COX2 expressed in baculovirus infected Sf21 insect cells assessed as decrease in PGE2 release using arachidonic acid as substrate preincubated for 15 mins followed by arachidonic acid addition measured after 5 mins
T2 sequence (P35354 whole entry): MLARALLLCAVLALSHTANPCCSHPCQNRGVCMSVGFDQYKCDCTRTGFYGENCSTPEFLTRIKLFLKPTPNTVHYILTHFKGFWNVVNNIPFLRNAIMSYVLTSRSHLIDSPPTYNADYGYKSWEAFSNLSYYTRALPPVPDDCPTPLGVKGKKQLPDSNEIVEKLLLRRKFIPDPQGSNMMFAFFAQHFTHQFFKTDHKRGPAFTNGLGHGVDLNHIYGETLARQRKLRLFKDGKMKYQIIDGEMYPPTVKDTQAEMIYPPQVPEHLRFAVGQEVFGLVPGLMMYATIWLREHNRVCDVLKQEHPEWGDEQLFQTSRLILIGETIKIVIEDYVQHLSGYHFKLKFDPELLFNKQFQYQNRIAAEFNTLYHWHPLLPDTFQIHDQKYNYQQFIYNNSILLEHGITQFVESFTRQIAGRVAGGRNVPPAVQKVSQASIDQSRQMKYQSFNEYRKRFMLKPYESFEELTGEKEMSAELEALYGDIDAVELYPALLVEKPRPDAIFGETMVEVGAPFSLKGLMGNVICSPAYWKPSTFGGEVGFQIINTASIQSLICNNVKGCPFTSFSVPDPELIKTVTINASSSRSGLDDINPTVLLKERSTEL

[10] = Protein binding in Guinea pig plasma at 10 uM after 5 to 10 mins by LC-MS/SM analysis; type: ADME, cell-free, Cavia porcellus; details: read-out: PPB; procedure, shortened: as §2
Cytochrome P450 2D6 = Cytochrome P450 2D6 (Homo sapiens, UniProt P10635); experiment: Inhibition of CYP2D6 in human liver microsomes at 1 uM measured after 20 mins in presence of NADPH by LC/MS/MS analysis; type: ADME; procedure, shortened: as §1
[11] = Half life in Sprague-Dawley rat at 10 mg/kg, po; type: ADME, organism-based; details: in vivo; procedure, shortened: as §5
Cytochrome P450 3A4 = Cytochrome P450 3A4 (Homo sapiens, UniProt P08684); experiment: Inhibition of CYP3A4 in human liver microsomes at 1 uM measured after 20 mins in presence of NADPH by LC/MS/MS analysis; type: ADME; procedure, shortened: as §1
CYP2C9 = CYP2C9 (Homo sapiens, UniProt P11712); experiment: Inhibition of CYP2C9 in human liver microsomes at 10 uM measured after 20 mins in presence of NADPH by LC/MS/MS analysis relative to control; type: ADME; procedure, shortened: as §1
CYP3A4 = CYP3A4 (Homo sapiens, UniProt P08684); experiment: Inhibition of CYP3A4 in human liver microsomes at 10 uM measured after 20 mins in presence of NADPH by LC/MS/MS analysis relative to control; type: ADME; procedure, shortened: as §1
[12] = AUC (0 to 24 hrs) in Sprague-Dawley rat at 10 mg/kg, po; type: ADME, organism-based; parameters: dose 10 mg/kg, time < 24 hr, route oral; details: in vivo; procedure, shortened: as §5

Sequence of CYP3A4 (P08684 whole entry): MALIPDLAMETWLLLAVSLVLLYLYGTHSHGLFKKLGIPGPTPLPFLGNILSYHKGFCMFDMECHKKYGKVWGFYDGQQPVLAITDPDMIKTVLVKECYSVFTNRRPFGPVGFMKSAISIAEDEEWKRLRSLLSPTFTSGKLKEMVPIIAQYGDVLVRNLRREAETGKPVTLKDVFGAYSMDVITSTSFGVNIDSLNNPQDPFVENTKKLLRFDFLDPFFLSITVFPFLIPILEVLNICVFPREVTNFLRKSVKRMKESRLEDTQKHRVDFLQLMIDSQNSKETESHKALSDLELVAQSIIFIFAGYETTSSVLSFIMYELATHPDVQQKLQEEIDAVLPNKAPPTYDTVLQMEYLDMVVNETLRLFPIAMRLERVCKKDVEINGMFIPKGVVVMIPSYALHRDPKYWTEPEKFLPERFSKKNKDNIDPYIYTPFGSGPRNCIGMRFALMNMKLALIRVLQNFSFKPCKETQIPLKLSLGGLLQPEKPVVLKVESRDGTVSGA
Sequence of Cytochrome P450 3A4 (P08684 whole entry): as above
Sequence of Cytochrome P450 2D6 (P10635 whole entry): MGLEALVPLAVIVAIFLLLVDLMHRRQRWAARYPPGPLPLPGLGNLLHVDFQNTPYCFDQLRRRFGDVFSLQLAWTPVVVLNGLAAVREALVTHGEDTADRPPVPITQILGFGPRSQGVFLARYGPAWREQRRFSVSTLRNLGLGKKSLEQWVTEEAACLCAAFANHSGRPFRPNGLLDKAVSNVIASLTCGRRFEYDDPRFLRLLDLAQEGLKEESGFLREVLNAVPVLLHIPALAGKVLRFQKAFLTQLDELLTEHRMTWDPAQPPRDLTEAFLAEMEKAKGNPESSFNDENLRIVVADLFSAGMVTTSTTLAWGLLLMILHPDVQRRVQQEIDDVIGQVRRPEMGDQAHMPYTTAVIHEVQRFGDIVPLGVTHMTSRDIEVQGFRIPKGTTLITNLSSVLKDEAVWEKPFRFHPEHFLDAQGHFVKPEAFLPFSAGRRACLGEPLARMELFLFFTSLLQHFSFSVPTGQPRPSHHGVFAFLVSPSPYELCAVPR
Sequence of Prostaglandin G/H synthase 1 (P23219 whole entry): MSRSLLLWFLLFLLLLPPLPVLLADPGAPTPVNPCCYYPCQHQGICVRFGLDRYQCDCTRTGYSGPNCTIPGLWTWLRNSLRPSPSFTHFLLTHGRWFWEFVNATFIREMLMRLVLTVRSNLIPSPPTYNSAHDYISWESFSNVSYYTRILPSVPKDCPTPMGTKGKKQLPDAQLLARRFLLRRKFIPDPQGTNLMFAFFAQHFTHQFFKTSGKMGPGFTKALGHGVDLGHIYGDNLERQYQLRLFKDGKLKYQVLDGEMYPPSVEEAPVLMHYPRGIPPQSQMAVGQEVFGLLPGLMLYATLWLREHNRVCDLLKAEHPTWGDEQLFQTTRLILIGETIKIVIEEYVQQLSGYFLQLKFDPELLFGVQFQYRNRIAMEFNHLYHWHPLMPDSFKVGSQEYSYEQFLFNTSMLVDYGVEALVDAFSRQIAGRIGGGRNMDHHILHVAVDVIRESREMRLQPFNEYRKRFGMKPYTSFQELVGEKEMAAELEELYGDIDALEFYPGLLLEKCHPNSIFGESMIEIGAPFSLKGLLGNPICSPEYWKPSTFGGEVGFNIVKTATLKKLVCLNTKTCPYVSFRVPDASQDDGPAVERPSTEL
Sequence of Cytochrome P450 2C19 (P33261 whole entry): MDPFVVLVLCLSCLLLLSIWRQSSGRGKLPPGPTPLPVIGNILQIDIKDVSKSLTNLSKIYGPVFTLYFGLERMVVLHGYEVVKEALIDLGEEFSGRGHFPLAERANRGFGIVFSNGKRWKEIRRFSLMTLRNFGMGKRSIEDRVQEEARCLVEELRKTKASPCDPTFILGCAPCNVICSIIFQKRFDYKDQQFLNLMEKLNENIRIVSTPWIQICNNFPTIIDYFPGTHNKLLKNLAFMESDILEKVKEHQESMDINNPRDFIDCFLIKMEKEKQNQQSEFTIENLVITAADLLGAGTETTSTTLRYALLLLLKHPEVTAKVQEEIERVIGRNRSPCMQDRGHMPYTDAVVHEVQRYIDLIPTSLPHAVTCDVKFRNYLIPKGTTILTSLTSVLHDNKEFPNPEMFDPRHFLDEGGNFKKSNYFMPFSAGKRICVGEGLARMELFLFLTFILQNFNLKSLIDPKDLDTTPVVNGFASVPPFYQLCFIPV
Sequence of CYP2C9 (P11712 whole entry): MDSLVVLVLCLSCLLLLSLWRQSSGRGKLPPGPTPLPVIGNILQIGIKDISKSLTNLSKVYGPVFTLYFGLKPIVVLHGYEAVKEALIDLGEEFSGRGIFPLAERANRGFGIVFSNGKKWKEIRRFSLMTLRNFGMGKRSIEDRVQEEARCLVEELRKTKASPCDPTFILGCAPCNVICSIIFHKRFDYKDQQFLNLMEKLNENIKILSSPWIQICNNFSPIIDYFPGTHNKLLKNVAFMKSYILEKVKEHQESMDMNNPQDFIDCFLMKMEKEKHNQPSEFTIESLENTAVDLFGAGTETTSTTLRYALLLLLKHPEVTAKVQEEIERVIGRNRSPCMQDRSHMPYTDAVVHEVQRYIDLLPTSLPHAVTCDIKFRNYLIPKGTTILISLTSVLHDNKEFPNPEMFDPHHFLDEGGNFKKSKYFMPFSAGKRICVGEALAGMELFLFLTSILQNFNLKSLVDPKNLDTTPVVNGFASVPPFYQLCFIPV
Sequence of Cytochrome P450 2C9 (P11712 whole entry, canonical isoform): as the sequence (P11712 whole entry) above

inhibition (INH) (Cytochrome P450 2C9)	fraction unbound at 10 µM [1]	half-life [2] [h]	remaining at 1 h, 1 µM [3] [%]	remaining at 1 h, 1 µM [4] [%]	Cmax [5] [ng/mL]	inhibition (INH) (Cytochrome P450 1A2)	inhibition (INH) (Cytochrome P450 2C19)	Vd [6] [L/kg]	IC50 [7] [µM]	Tmax [8] [h]	IC50 [9] [µM]	fraction unbound at 10 µM [10]	inhibition (INH) (Cytochrome P450 2D6)	half-life [11] [h]	inhibition (INH) (Cytochrome P450 3A4)	inhibition at 20 min, 10 µM (CYP2C9) [%]	inhibition at 20 min, 10 µM (CYP3A4) [%]	AUC(0-t) at 24 h [12] [ng·h/mL]	Structure (SMILES)
Not Active	< 0.045	5.5	44	76	1180	Not Active	Not Active	5.3	0.06	4	9.88	< 0.005	Not Active	6.77	Not Active	33.3	31	12400	CC1(C)Oc2cc(C#Cc3cc(Cl)ccc3F)ccc2-c2[nH]c(-c3c(F)cccc3Cl)nc21
Not Active	< 0.005	9.87	83	84	826	Not Active	Not Active	3.11	6.75	4	> 10	< 0.005	Not Active	11.2	Not Active	45.4	8.4	12600	CC1(C)Oc2cc(-c3cccc(OC(F)(F)F)c3)ccc2-c2[nH]c(-c3c(F)cccc3Cl)nc21

— ChEMBL document CHEMBL4028818, “Tricyclic 4,4-dimethyl-3,4-dihydrochromeno[3,4-d]imidazole derivatives as microsomal prostaglandin E2 synthase-1 (mPGES-1) inhibitors: SAR and in vivo efficacy in hyperalgesia pain model” (Bioorg Med Chem Lett, 2017)
